# Data taken from ChEMBL document CHEMBL4513216, “Probing the Open Global Health Chemical Diversity Library for Multistage-Active Starting Points for Next-Generation Antimalarials” (ACS Infect Dis, 2020).
# Experiment: Toxicity liver stage against HepG2, at 10uM
# Type: cell-based
# Set-up: test concentration 10 uM, cell line HepG2-A16-CD81EGFP
# Conditions: human, HepG2-A16-CD81EGFP cells; read-out: INHIBITION
# Method in brief: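 Uninfected HepG2-A16-CD81EGFP cells, 3 × 10^3 per well, 1536-well, plated on prespotted compound at 10 μM final, parasite-free screening media added to match infected plates; puromycin 10 μM positive, DMSO 0.5% negative; run in parallel with 48 h PbLuc assay at 37 °C, 5% CO2; viability by CellTiter-Glo luminescence, normalized to controls.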
row,Compound,cytotoxicity at 10 µM [%]
1,CC(C)(C)CN1CC(O)CN(C(=O)c2cccc(C(F)(F)F)c2)CC1=O (stereo unspecified),5.99
2,CC[C@H](C)[C@H](NC(=O)c1ccc(-n2cnnn2)cc1)C(=O)OC,9.09
3,COc1ccc(-c2csc3c2c(N)nc(=O)n3CCCN(C)C)cc1,-54
4,O=C(CN1C(=O)CCC1=O)N1CCOCC1,2.48
5,Cc1cnc2n(c1=O)C(CC(=O)NCc1ccc(Cl)cc1)CS2 (stereo unspecified),-5.55
6,COC(=O)c1ccc(S(=O)(=O)NC2CNC(=O)C2)cc1 (stereo unspecified),-7.27
7,O=C(Nc1cnccn1)[C@H]1C[C@H]2OCC[C@H]2N(c2ncc(F)cn2)C1,16.4
8,CC(C)N1CCC(c2ccnc3c(C(=O)N4CCCC4)ncn23)CC1,-5.49
9,O=C(c1cnccn1)N1CCn2cnc(COCC3CC3)c2C1,7.14
10,CC(C)CCNc1c(C#N)c2c(c3nncn13)CN(C)CC2,9.26
11,Cc1oc(-c2nc(C#N)c(NC(C)C)o2)cc1S(=O)(=O)N1CCCCC1,4.28
12,C=C/C=c1\c(=C/C)oc2c(NCc3ccccc3)ncnc12,21.3
13,Cc1cccc2c1cnn2CCCNC(=O)CCCC(=O)O,-11.1
14,Cc1cc(C)n(-c2nc(C(=O)NCCN3CCC(C)CC3)cs2)n1,10.2
15,Cc1nc(O)c2c(n1)CCN(Cc1cc(C)sc1C)CC2,-9
16,Cc1cc(C(F)(F)F)c2c(C3CCN(S(=O)(=O)N(C)C)CC3)noc2n1,3.63
17,CC(C)(C)n1ncc(NCc2ccccc2)c(Cl)c1=O,55.8
18,CCCc1nn(Cc2csc(CC)n2)c(=O)o1,-43.1
19,Cn1cnc2c1CCN(c1ccnc(-c3ccccc3)n1)C2,7.51
20,COCc1nc(-c2ccc(S(=O)(=O)N3CCCC3)cc2)cs1,-49.8
21,COCCN1CCC(CNc2nc3ccccc3o2)CC1,-53.6
22,CN1CCC(N(Cc2ccco2)S(=O)(=O)c2ccc(Br)cc2Cl)CC1,-12.8
23,COC(=O)NCC(=O)N1CCCC1c1nc(-c2ccccc2F)c[nH]1 (stereo unspecified),8.01

row,Compound,cytotoxicity at 10 µM [%]
1,CC(=O)N1CCc2ccccc2C1CC(=O)NCc1nnc(C)o1 (stereo unspecified),5.8
2,Cc1ccc(C(C)NC(=O)N2CCCN(CC(F)F)CC2)s1 (stereo unspecified),3.44
3,CC(=O)c1cccc(NC(=O)N(CC(F)F)C2CC2)c1,2.08
4,CC1CN(c2ncnc3sccc23)CCN1c1nccs1 (stereo unspecified),32.1
5,CSCC(=O)N1CCN(CC(O)C(C)(C)C)CC1 (stereo unspecified),-5.66
6,COc1cc2c(cc1CNCc1cccnc1OC)OC(C)C2 (stereo unspecified),3.67
7,NC(=O)C(NCc1cccs1)c1ccccc1 (stereo unspecified),-41.5
8,Cc1occc1C(=O)NCC(=O)N(C)CCCOc1ccccc1,-50.2
9,Cc1ccc(C(C)(C)CNC(=O)NC(C)Cn2cncn2)cc1 (stereo unspecified),3.09
10,CC(CNC(=O)CCCc1ccccn1)c1ccsc1 (stereo unspecified),7.42
11,CCS(=O)(=O)N1Cc2ccccc2CC1C(=O)OCc1cc(C)no1 (stereo unspecified),-13
12,CCS(=O)(=O)Cc1nnnn1-c1ccccc1,2.7
13,C=C(C)CN1CCCC1c1nc(Cc2ccc(F)cc2)no1 (stereo unspecified),-4.9
14,CCN(CCCNC(=O)c1ccc(C)[nH]c1=O)S(C)(=O)=O,-8.01
15,Cc1ccc(C(CNCc2ncc[nH]2)N2CCOCC2)s1 (stereo unspecified),12
16,Cc1nc2c(c(C)c1CC(=O)Nc1ccccc1F)c(=O)[nH]n2C,0.177
17,CC(C)c1ocnc1C(=O)NC1(c2cccc(F)c2)CCOCC1,6.81
18,Cc1ccc(C(=O)N2CCCC(n3cncn3)C2)o1 (stereo unspecified),4.35
19,COc1ncc(Cl)c(NCc2ccc([S+](C)[O-])cc2)n1 (stereo unspecified),-4.18
20,Cc1nnc2n1CC(CNc1cnc3ccccc3n1)CC2 (stereo unspecified),-41.5
21,COc1cccc(CN(C)C(=O)c2ccc(NC(C)=O)s2)c1OC,0.23
22,CNC(=O)c1ccc(OC)c(NCc2ncc(-c3cccs3)o2)c1,14
23,CC(CCN(C)C)NC(=O)N1CCSC(C)(C)C1 (stereo unspecified),5.4

row,Compound,cytotoxicity at 10 µM [%]
1,Cc1ccccc1CN(C)CC(O)COCc1ccccc1Cl (stereo unspecified),8.49
2,CSCCC(NC(=O)c1ccc2ccccc2n1)C(=O)N(C)C (stereo unspecified),-12
3,CC(C)(C)c1cnc(CN2CCC(NC(=O)NC3CCCCC3)CC2)o1,-3.73
4,Cc1nc(-c2ccccc2)sc1CSCCC(N)=O,-7.97
5,O=C(COCc1ccccc1Cl)N1CCN(c2ccc(Br)cn2)CC1,46.6
6,O=C(NC1CC1)N1C[C@H]2CN(Cc3cccc(F)c3)C(=O)[C@H]2C1,-70.5
7,CS(=O)(=O)N[C@H]1CN(C(=O)c2cscn2)[C@@H]2CCCO[C@H]12,-84.6
8,O=C1CC2(CCN(Cc3ccoc3)C2)CN1c1ccc2c(c1)OCO2 (stereo unspecified),-6.72
9,CCCOC(=O)N1CCn2nc(-c3nc4ccccc4n3C)cc2C1,10.6
10,COCC(=O)Nc1ccccc1Sc1c(C)n[nH]c1C,-10.2
11,CC1CN(CC(=O)NCCc2ccncc2)Cc2ccccc2O1 (stereo unspecified),-0.369
12,CCC(=O)N1CCN(C(=O)Nc2ccc(Cl)cc2)[C@H]2CS(=O)(=O)C[C@H]21,-43.9
13,COc1cccc(-c2nc3c([nH]2)CCNC3)c1F,-44.7
14,O=C1N(Cc2ccc(F)c(F)c2)CCCC1(O)CNCc1cccnc1 (stereo unspecified),0.598
15,COc1ccc(C(=O)C2CCCN(c3cc(N)ncn3)C2)c(C)c1 (stereo unspecified),5.31
16,CCCc1nc(N2CCC(CCO)CC2)c2cnn(C)c2n1,2.28
17,COc1cccc(CN2CCCCC2CN2CCOCC2)c1F (stereo unspecified),2.64
18,Cc1ccccc1OC1CCN(C(=O)c2c[nH]c(=O)[nH]c2=O)CC1,5.25
19,CNc1ncc(CN(C)Cc2cc(O)c3cccc(Cl)c3n2)cn1,7.05
20,COc1ccc2c(C)c(C(=O)NC3CCCOC3)oc2c1 (stereo unspecified),-7.28
21,COc1nccnc1-c1cc(NC2CCCC2)nc2[nH]ccc12,1.97
22,COc1ccc(C(=O)NC2CC2)c(OC2CCN(CCCSC)CC2)c1,-1.76
23,Cc1cccc2c(CCNC(=O)[C@H](N)c3ccccc3)c[nH]c12,-3.55

row,Compound,cytotoxicity at 10 µM [%]
1,CC(C)C1CN(C(=O)c2cn3cc(Cl)cnc3n2)CCCN1CC1CC1 (stereo unspecified),3.46
2,Cn1cc(-c2c(C#N)c(N)nc3c2CCc2[nH]ccc2-3)cn1,-4.37
3,CCC[C@H]1CN(CCS(C)(=O)=O)C[C@@H]1NC(=O)c1ccn(C)n1,5.83
4,N#CC1(c2ccccc2)CCN(C(=O)C2CCCN(CC(N)=O)C2)CC1 (stereo unspecified),-7.47
5,Cn1ccnc1-c1ccc(NC[C@H]2CCc3ccccc3O2)nn1,-5.71
6,COc1cccc2c(=O)n(C3CCCNC3)cnc12 (stereo unspecified),-42.4
7,NC(=O)CN1CCC(C(=O)NCCn2cc(Cl)cn2)CC1,-45.6
8,Fc1cccnc1Oc1cc(F)c(CN2CCCC2)c(Cl)c1,3.3
9,O=C(Nc1ccc2c(c1)OCO2)N1CCN(CCc2ccccc2)CC1,-9.28
10,CN(C)[C@H]1CCCCN(C(=O)c2cccc(-c3cccc(F)c3)c2)C1,-6.3
11,Cc1cnn(CCNc2ncnc3c2CCN(CC2CCOC2)CC3)c1 (stereo unspecified),-4.24
12,Cc1ccc(CN2CCN(C(=O)c3ccc(CO)cc3)C(C)C2=O)cc1 (stereo unspecified),6.42
13,Cc1nc(C2CCN(C[C@H](C)CO)CC2)cc(N2CCOCC2)n1,-9.3
14,Cc1ncc(CNC2CC(=O)N(CCc3cccc(Cl)c3)C2)n1C (stereo unspecified),-133
15,O=c1[nH]c(NC2CCCC2)nc2nccc(-c3ccsc3)c12,-12.1
16,O=C(NCCN1CCOCC1)c1ccc(-c2ccc(F)cc2)nc1O,2.25
17,Cc1c[nH]c(CN(C)c2nc(C3CCCC3)nc3c2cnn3C)n1,-7.56
18,CCS(=O)(=O)N(C)c1ccc(C(=O)N2CCCC(C)C2)cc1 (stereo unspecified),-15.4
19,Cc1cc(C(F)(F)F)nn1CCCNC(=O)C1CCCO1 (stereo unspecified),-6.5
20,Cc1cc2n(n1)CC(CNCc1ccc(OCC3CC3)nc1)CN2 (stereo unspecified),-8.42
21,CCc1ccccc1OCC(=O)N1CCOCC1c1ncon1 (stereo unspecified),-8.93
22,CCOc1cc(C)nc(N2CCN(C(=O)C(C)NC(C)=O)CC2)n1 (stereo unspecified),-4.41
23,COc1cc(C)nc(N2CCN(C(=O)CN(C)C(C)C)CC2)n1,-14.6

row,Compound,cytotoxicity at 10 µM [%]
1,CN(C(=O)Cc1ccccc1Cl)C1CCN(c2ccccn2)CC1,-7.48
2,Cc1nc(NC(=O)CN2CCOC(Cn3cccn3)C2)sc1C (stereo unspecified),-8.27
3,CC(C)(C)c1nc(CN2CCCC2Cn2cccn2)no1 (stereo unspecified),0.222
4,CCn1cnnc1CNC(=O)N1CCN(c2nc(C)c(C)s2)CC1,-9.62
5,Cc1nc(CN(C)C2CCN(Cc3nc4ccccc4s3)C2)no1 (stereo unspecified),-4.27
6,CC(C)c1nc(C2CCCN2C(=O)c2nccnc2N)no1 (stereo unspecified),-1.96
7,CC(O)CN1CCN(C(=O)c2ccc3c(c2)COC3)CC1 (stereo unspecified),-6.44
8,O=C(NCC(F)F)c1cnc(C2CCCN2)cn1 (stereo unspecified),0.13
9,CCCC(=O)N(CCCN1CCOCC1)c1nc2c(C)c(C)ccc2s1,-12.6
10,c1cnc(N2CC[C@@H](N3CCOCC3)[C@@H]2Cc2ccncc2)nc1,2.9
11,Cc1cnc(N2CCC3(CCCN3C(=O)c3ccco3)CC2)nc1,6.71
12,Cc1ccc2c(c1)CN(C(=O)C1CCCCC1)C(CN(C)C)CO2 (stereo unspecified),1.85
13,CCc1c(C)[nH]c(C(C)(C)N)nc1=O,-11
14,CCN1CCC2(CC1)CN(C(=O)c1cccnc1)c1ccc(Cl)cc12,-111
15,Cn1nc(COc2cccnc2)c2c1CCN(CC1CC1)C2,-97.8
16,CC(C)C(=O)NC1CC2(CCN(CC(=O)N(C)C)CC2)c2ccccc21 (stereo unspecified),-103
17,Cc1noc(C)c1CN1CCC2(CCN(Cc3cccc(F)c3)CC2)C1,-122
18,COc1ncccc1CNC1CCc2c(ccc(=O)n2C)C1 (stereo unspecified),-103
19,Cc1ncoc1C(=O)N1C[C@H]2CCC[C@@]2(COCc2cccnc2)C1,4.53
